Most compounds without a hit are left out; they make up all but 2.9% or so of the library.
DENV2 CPE rescue: inhibitors of DENV2 cytopathic effect; 350,000 tested, 1.7% active; DENV2-infected cells, cytopathic effect rescue, plate reader; CPE inhibition, % at 9.99 µM; in the data active = CPE inhibition above about 20%, passing the limit was not always enough; tested in BHK-21 cells;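 also: 0% = median of neutral control wells and 100% = median of positive control wells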
S100A4 inh HTS: S100A4-myosin IIA interaction inhibition. P26447. S100A4/TAMRA-MyoIIA peptide fluorescence polarization. inhibition, % at 10.7 µM. 360,000 tested, 0.14% active;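 active = mean inhibition of at least 70% across replicates, with every replicate also reaching that level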
Target sequence (P26447 whole entry, looked up): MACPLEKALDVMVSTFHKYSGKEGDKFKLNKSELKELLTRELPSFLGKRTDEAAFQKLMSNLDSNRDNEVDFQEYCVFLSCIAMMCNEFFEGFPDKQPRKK
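Test system: S100A4 monomer protein. Medium: HEPES buffer with Ca2+, pH 7.2. Reagent: fluorescent myosin IIA peptide, 5 nM. Compound dosing: single-point compound testing. Timing: 5 min between mix addition and reading. Benchmarks: DMSO neutral and TFP positive wells.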
PGC1a acetyl inh: modulators of PGC1a acetylation; inhibition, % at 15.6 µM; U2OS PGC1a acetylation, AlphaScreen anti-acetyl-lysine; with virally co-expressed GCN5 acetyltransferase; AID 651687; 350,000 tested, 0.17% active;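 active = every replicate shows inhibition of at least 40%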;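 also: 0% = neutral control wells and 100% = positive control wells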
Statin myotox sup: protects C2C12 myotubes from simvastatin toxicity; ATP luminescence, 48 h; scaled: DMSO 0, geranylgeraniol control 100; rescue of ATP level, % at 7.49 µM; 330,000 tested, 0.78% active; AID 602340;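 active = mean ATP rescue above about 67%, or every replicate alone reaching that limit, limit read from the data, passing the limit was not always enough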;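 also: myotubes were challenged with 10 µM simvastatin during compound exposure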
SIRT5 block: sirtuin-5 (human) deacylase inhibition; 330,000 tested, 1.1% active; inhibition, % at 15 µM; Q9NXA8; AID 652115; Purified SirT5, succinyl-peptide AMC, trypsin-coupled fluorescence; in the data active = inhibition above about 15%
Target sequence (Q9NXA8 whole entry, looked up): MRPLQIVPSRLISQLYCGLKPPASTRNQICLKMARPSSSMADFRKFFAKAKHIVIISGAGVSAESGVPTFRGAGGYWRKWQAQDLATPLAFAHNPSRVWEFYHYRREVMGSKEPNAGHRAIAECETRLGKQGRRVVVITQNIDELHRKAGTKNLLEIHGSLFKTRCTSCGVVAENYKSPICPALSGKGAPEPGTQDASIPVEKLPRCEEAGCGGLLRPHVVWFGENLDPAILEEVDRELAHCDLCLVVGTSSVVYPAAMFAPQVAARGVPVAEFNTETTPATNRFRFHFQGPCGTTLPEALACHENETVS
Starred values were filed as active, the others as inactive; u = inconclusive; x = not tested or not shown; ! = not confirmed by another sample.

SMILES	DENV2 CPE rescue	S100A4 inh HTS	PGC1a acetyl inh	Statin myotox sup	SIRT5 block
COc1cccc(-c2cnc3c(NC=O)cc(-c4ccncc4)cn23)c1	65*	3	21	-19	x
COc1ccc(NC(=O)N(C)C[C@H]2Oc3c(NS(=O)(=O)c4ccc(OC)cc4)cccc3C(=O)N([C@H](C)CO)C[C@@H]2C)cc1	28*!	10	10	5	3
CS(=O)(=O)Nc1cccc(NC(=O)c2cccc3c(-c4ccc(F)c(F)c4)coc23)c1	19	2	-15	9	15*
CC(C)(C)OC(=O)CNC(=O)c1[nH]cnc1C(=O)N[C@@H](Cc1ccccc1)C(=O)OC(C)(C)C	54*	8	9	6	3
COc1ccccc1-c1ccc([C@@H]2[C@H](CO)N(C(C)=O)C23CN(C(C)=O)C3)cc1	28*	0	u	x	-1
CCc1cc2c(nc1CC)CCCN2Cc1ccc(Br)cc1	1	-12	x	x	x
Cc1cc(C)n(CCC(=O)N2c3ccccc3CC2C)n1 (centres undefined)	-3	5	x	7	17*
c1ccc(C[C@H]2CN=C(Nc3ccccc3)N2CC2CCCC2)cc1	-6	-2	x	x	21*
COCC(=O)Nc1ccc2c(c1)OC[C@H](C)NC[C@H](C)[C@@H](OC)CN(C)C2=O	19	-6	2	x	1
CCn1c(SCc2cccc(F)c2)nnc1-c1ccncc1	47*	-2	x	4	-1
Cc1ccc(S(=O)(=O)NCC[C@@H]2CC[C@H](NC(=O)c3cnccn3)[C@@H](CO)O2)cc1	u	-3	4	-4	3
COC(=O)CCC(=O)Nc1sc(C)c(C)c1C(N)=O	x	x	1	111*	x
CO[C@@H]1CN(C)C(=O)c2cc(NC(=O)C3CC3)ccc2OC[C@H](C)N(Cc2ccccc2)C[C@@H]1C	1	13	10	-4	5
CO[C@@H]1CN(C)C(=O)c2ccc(NC(C)=O)cc2OC[C@H](C)N(C(=O)Cc2cccnc2)C[C@H]1C	-1	3	3	-5	-1
C[C@@H]1CCCCO[C@H](CN(C)C(=O)Nc2ccc(C(F)(F)F)cc2)[C@@H](C)CN([C@@H](C)CO)C(=O)c2cc(NS(=O)(=O)c3ccccc3)ccc2O1	-6	-4	5	x	0
O=C(N[C@H]1CC[C@@H](CCNS(=O)(=O)c2ccc(F)cc2)O[C@H]1CO)C1CCOCC1	38*	9	13	-13	-1
CC(C)n1cc(CN2CCCC(CNS(=O)(=O)c3cccc4cccnc34)C2)cn1 (centres undefined)	22*	-7	5	-10	1
COc1ccc(S(=O)(=O)Nc2ccc3c(c2)CC(=O)N([C@@H](C)CO)C[C@H](C)[C@H](CN(C)S(=O)(=O)c2ccc(F)cc2)O3)cc1	14	x	6	12	x
O=C(Cc1cn2ccsc2n1)Nc1ccccc1Oc1ccccc1	x	x	42	101*	x
Cc1ccccc1S(=O)(=O)N[C@@H]1CC[C@H](CCn2cc(-c3ccccc3)nn2)O[C@@H]1CO	21*	-5	1	6	2
CN1C(=O)c2cc(NC(=O)C3CC3)ccc2OC[C@H]2O[C@@H](CC(=O)Nc3cc(F)ccc3F)CC[C@@H]21	-11	8	0	x	2
O=C(N[C@H]1CC[C@@H](CCNC(=O)C2CCCC2)O[C@@H]1CO)c1ccccn1	3	6	3	0	-1
COc1ccc(NC(=O)N2[C@@H]3CNC[C@H]2C3c2ccc(-c3cccc(OC)c3)cc2)cc1 (some centres undefined)	-4	-3	-4	x	-2
Cc1cccc(-c2ccc([C@H]3[C@H](CO)N4CCCCN(S(=O)(=O)c5cccc(C)c5)C[C@@H]34)cc2)c1	-4	-8	9	x	19*
COc1ccc(N2CCN(C(=O)[C@H](C)NC(=O)c3ccccc3Cl)CC2)cc1	-8	-1	23	-68	-2
SMILES	DENV2 CPE rescue	S100A4 inh HTS	PGC1a acetyl inh	Statin myotox sup	SIRT5 block
O=C(CSc1nc2c(sc3ccccc32)c(=O)n1Cc1ccco1)NCC1CCCO1 (centres undefined)	x	x	-4	95*	x
C[C@@H]1CN([C@@H](C)CO)C(=O)CCCn2nncc2CO[C@H]1CN(C)S(=O)(=O)c1ccc(Cl)cc1	-2	-5	97*!	10	-4
COc1ccc(C)cc1NC(=O)c1cccc(C(=O)Nc2cc(C)ccc2OC)c1	-2	8	-5	2	16*
O=C(C1CCCC1)N1C[C@H]2[C@@H](c3ccccc31)[C@@H](CO)N2C(=O)c1ccccc1F	-7	5	-4	-7	-2
Cc1noc(C)c1S(=O)(=O)Nc1ccc2c(c1)C(=O)N([C@@H](C)CO)C[C@@H](C)[C@@H](CN(C)S(=O)(=O)c1ccccc1)OCCCC[C@@H](C)O2	-9	-4	-8	x	3
CCOC(=O)CNC(=O)OC1CCN2Cc3ccccc3N=C12 (centres undefined)	u	-7	78*	-10	-2
CCOC(=O)c1cc2ccc(OC(=O)c3ccco3)cc2oc1=O	x	x	-2	8	x
Cc1cccc(C(=O)OCC(=O)NC(=O)c2ccccc2)c1O	3	3	x	x	16*
COc1ccc2c3c([nH]c2c1)[C@@H](CO)N(Cc1cc(F)ccc1F)CC31CN(C(=O)CN(C)C)C1	18	37	-7	x	0
O=C(Oc1ccc(C(=S)N2CCOCC2)cc1Br)c1ccccc1F	x	x	-7	149*	x
CCc1csc(N2[C@@H](C#N)[C@H](c3ccc(-c4cccc(F)c4)cc3)[C@@H]2CO)n1	-22	-3	-14	-1	2
Cc1ccc(S(=O)(=O)Nc2ccc3c(c2)CC(=O)N([C@H](C)CO)C[C@@H](C)[C@@H](CN(C)Cc2ccc(C(F)(F)F)cc2)O3)cc1	x	x	-1	67*	x
COc1cc(/C=C2/NC(=O)NC2=O)cc(Br)c1OCc1ccc(C(=O)O)cc1	1	1	4	-2	15*
O=C(C[C@@H]1CC[C@H]2[C@@H](COC[C@@H](O)CN2C(=O)Nc2ccc(Cl)c(Cl)c2)O1)NCc1ccc(Cl)cc1	-16	2	5	-19	4
COc1ccc(C(=O)N2C[C@@H]3[C@H](c4ccccc42)[C@H](CO)N3C(=O)NC(C)C)cc1	27*	8	-5	-7	-4
N#C[C@@H]1[C@H](c2ccccc2C2=CCCCC2)[C@@H](CO)N1C(=O)NC1CCCCC1	-1	-31	-2	x	-1
COc1ccc(Cl)cc1S(=O)(=O)N1CCN=C1C	u	-2	6	-2	-1

Assay outcomes (PubChem BioAssay)
